Measurements of several laboratories.
Target: Inhibitor of nuclear factor kappa-B kinase subunit epsilon (IKBKE, Homo sapiens, UniProt Q14164)
Effect on: enzyme activity
One construct used (Q14164 1-716): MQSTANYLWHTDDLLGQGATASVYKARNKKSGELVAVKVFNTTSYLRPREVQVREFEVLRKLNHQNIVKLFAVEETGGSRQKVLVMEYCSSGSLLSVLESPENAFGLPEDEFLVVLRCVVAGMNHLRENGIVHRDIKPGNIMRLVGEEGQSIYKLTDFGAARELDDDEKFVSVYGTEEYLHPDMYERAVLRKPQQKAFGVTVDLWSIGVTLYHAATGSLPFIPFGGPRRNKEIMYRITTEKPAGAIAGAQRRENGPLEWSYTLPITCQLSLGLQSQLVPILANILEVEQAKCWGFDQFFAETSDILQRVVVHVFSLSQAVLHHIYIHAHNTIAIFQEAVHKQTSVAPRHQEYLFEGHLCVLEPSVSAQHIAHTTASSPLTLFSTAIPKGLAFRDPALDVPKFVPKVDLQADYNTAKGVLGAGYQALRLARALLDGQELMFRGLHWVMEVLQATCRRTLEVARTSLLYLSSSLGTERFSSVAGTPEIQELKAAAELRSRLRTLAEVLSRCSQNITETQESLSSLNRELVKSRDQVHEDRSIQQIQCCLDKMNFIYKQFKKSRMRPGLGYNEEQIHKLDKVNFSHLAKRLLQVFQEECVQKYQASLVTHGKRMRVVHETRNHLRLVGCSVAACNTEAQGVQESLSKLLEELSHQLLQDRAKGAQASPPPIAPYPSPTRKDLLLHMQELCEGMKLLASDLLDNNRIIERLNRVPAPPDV

SMILES	test	conditions	remaining activity [%]
NS(=O)(=O)c1ccc(CNc2nc(Nc3cccc(CN4CCOCC4)c3)ncc2Br)cc1	inhibitor, radiometric	1 µM	32
O=C1Nc2ccc(Cl)cc2C1=Cc1cc(Cl)c(O)c(Cl)c1		0.5 µM	94.7
Cc1nn(CC(F)(F)F)cc1Nc1ncc(C2CC2)c(NCCc2c[nH]cn2)n1	inhibitor, radiometric	1 µM	95
CCN(CC)CCNC(=O)c1c(C)[nH]c(/C=C2\C(=O)Nc3ccc(Cl)cc32)c1C	inhibitor	0.5 µM	29.4
Oc1cccc(-c2nc(N3CCOCC3)c3oc4ncccc4c3n2)c1	inhibitor	10 µM	85
Cc1nn(CC(F)(F)F)cc1Nc1ncc(Br)c(NCCc2cnc[nH]2)n1	inhibitor, radiometric	1 µM	55
FC(F)c1nc2ccccc2n1-c1nc(N2CCOCC2)nc(N2CCOCC2)n1	inhibitor	10 µM	84
Cc1cnc(NC2CCOCC2)nc1-n1cnc(C(=O)NC(CN)c2cc(F)cc(Cl)c2)c1 (stereo not drawn)	inhibitor, radiometric	1 µM	64
CC(C)(C)c1nc(-c2cccc(NS(=O)(=O)c3c(F)cccc3F)c2F)c(-c2ccnc(N)n2)s1	inhibitor, radiometric	1 µM	97
O=c1cc(-c2cccc3c2Sc2ccccc2S3)oc(N2CCOCC2)c1	inhibitor	0.5 µM	96.5
NS(=O)(=O)c1ccc(CNc2ccnc(Nc3cccc(CN4CCOCC4)c3)n2)cc1	inhibitor, radiometric	1 µM	78
O=C(Nc1cnn(-c2csc(C(=O)NC3COC3)c2)c1)Nc1ccccc1Cl	inhibitor	5 µM	110
COc1cc(Nc2cnc(C#N)c(O[C@H](C)CN(C)C)n2)ncc1-c1cnn(C)c1	inhibitor, radiometric	10 µM	84
Cc1sc(C(=O)NC2COC2)cc1-n1cc(NC(=O)Nc2c(F)cccc2Cl)cn1	inhibitor	10 µM	116
COc1cc(Cl)c(C(=O)N[C@@H](CN[C@H]2CC[C@@H](N)CC2)Cc2ccc(C#N)cc2)cc1-c1ccc(CN[C@H](C)c2ccc(C)cc2)o1	inhibitor	1 µM	89
